ChEMBL document CHEMBL2390835, “Synthesis and antimalarial testing of neocryptolepine analogues: addition of ester function in SAR study of 2,11-disubstituted indolo[2,3-b]quinolines” (Eur J Med Chem, 2013)

What was measured:
[1] = test system: Plasmodium berghei; test: Antimalarial activity against Plasmodium berghei infected in Swiss mouse assessed as reduction in parasitaemia at 20 mg/kg, ip administered for 4 days measured on day 7 by FACS analysis relative to control; assay type: functional; parameters: scale not given: the % may be the effect or the level left; settings: route intraperitoneal
How it was run: (§1)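 Intraperitoneal dosing at 20 mg/kg daily for four consecutive days. Parasitaemia read on day 4 and day 7. Activity is the difference between mean percent parasitaemia of the control group (n = 5 mice) and the treated group, expressed as a percent of control.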

[2] = test system: Plasmodium berghei; test: Antimalarial activity against Plasmodium berghei infected in Swiss mouse assessed as reduction in parasitaemia at 20 mg/kg, ip administered for 4 days measured on day 4 post last dose by FACS analysis relative to control; assay type: functional; parameters: scale not given: the % may be the effect or the level left; settings: route intraperitoneal; how it was run: as §1
[3] = test system: Plasmodium falciparum; test: Resistance index, ratio of IC50 for chloroquine-resistant erythrocytic stage of Plasmodium falciparum K1 to IC50 for chloroquine-sensitive erythrocytic stage of Plasmodium falciparum NF54; assay type: functional
[4] = Selectivity index, ratio of IC50 for rat L6 cells to IC50 for chloroquine-resistant erythrocytic stage of Plasmodium falciparum K1; assay type: toxicity, cell-based; settings: read-out: Ratio IC50
How it was run: (§2)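 IC50 in rat L6 skeletal myoblasts divided by the antiplasmodial IC50 for the named strain. L6 cells were seeded at 4000 per well in RPMI 1640 with L-glutamine and 10% FBS and exposed to eleven 3-fold dilutions from 100 to 0.002 µg/mL for 70 h. Alamar Blue was then added for 2 h and fluorescence read at ex 536 / em 588 nm. IC50 by linear regression of the sigmoidal curves.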

[5] = test system: Plasmodium falciparum; test: Antimalarial activity against chloroquine-sensitive erythrocytic stage of Plasmodium falciparum NF54 infected in human red blood cells assessed as growth inhibition after 72 hrs by [3H]-hypoxanthine incorporation assay
[6] = test system: Plasmodium falciparum; test: Antimalarial activity against chloroquine-resistant erythrocytic stage of Plasmodium falciparum K1 infected in human red blood cells assessed as growth inhibition after 48 hrs by [3H]-hypoxanthine incorporation assay; assay type: functional, organism-based
How it was run: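 Erythrocytic P. falciparum in RPMI 1640 without hypoxanthine, with HEPES, NaHCO3, neomycin, Albumax, and human A+ red cells at 2.5% haematocrit and 0.3% parasitaemia. Compounds from a 10 mg/mL DMSO stock, eleven 3-fold dilutions from 100 to 0.002 µg/mL. Incubated 48 h at 37 °C (4% CO2, 3% O2), then 3H-hypoxanthine added for 24 h more. Cells harvested and counted by scintillation. IC50 by linear regression of the sigmoidal curves, mean of two independent assays.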

[7] = test system: L6; test: Cytotoxicity against rat L6 cells assessed as growth inhibition after 70 hrs by Alamar blue staining-based inverted microscopic analysis; assay type: cell-based; settings: L6, 70 h
How it was run: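 L6 rat skeletal myoblasts, 4000 cells/well in RPMI 1640 with 1% L-glutamine (200 mM) and 10% FBS. Eleven 3-fold dilutions spanning 100 to 0.002 µg/mL. After 70 h, Alamar Blue added for 2 h more. Fluorescence read at ex 536/em 588 nm. IC50 from sigmoidal dose–inhibition curves by linear regression.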

[8] = Inhibition of beta-haematin formation after 5 to 6 hrs by UV-vis spectamax plate reader analysis; assay type: functional
How it was run: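 Detergent-mediated assay: compounds from DMSO stocks (20, 2, 0.4 mM) in duplicate, 0–1000 µM final. Added water and NP-40, then haematin at 100 µM final in 0.5 M acetate buffer pH 4.8. Incubated at 37 °C for 5–6 h. Pyridine added to 5% v/v final in HEPES pH 7.4 with acetone. Haem–pyridine absorbance read (405 nm). IC50 from sigmoidal fits.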

[9] = Selectivity index, ratio of IC50 for rat L6 cells to IC50 for chloroquine-sensitive erythrocytic stage of Plasmodium falciparum NF54; assay type: toxicity, cell-based; settings: read-out: Ratio IC50; how it was run: as §2
[10] = Solubility of the compound in water; assay type: physicochemical; settings: buffer
[11] = test system: MRC5; test: Cytotoxicity against human MRC5 cells assessed as growth inhibition; assay type: cell-based

solubility [10] | Compound | Activity [1] | Activity [2] | Ratio IC50 [3] | selectivity ratio [4] | IC50 [5] | IC50 [6] | IC50 [7] | IC50 [8] | selectivity ratio [9] | IC50 [11]
 | COC(=O)c1ccc2c(c1)c(NCCCN)c1c3ccccc3nc-1n2C | 72.5% | 33.4% | 2.67 | 15.2 | 8.28 nM | 22.1 nM | 337 nM | 104000 nM | 40.7 | 
 | COC(=O)c1ccc2nc3n(C)c4ccccc4c(N4CCCN(C)CC4)c-3c2c1 |  |  |  |  | 750 nM |  | 6190 nM | 106000 nM | 8.25 | 
 | Cn1c2nc3ccc(Br)cc3c-2c(NCCCNC(=O)Nc2ccccc2)c2cc(Cl)ccc21 |  |  | 3 | 24.3 | 5.59 nM | 16.8 nM | 408 nM | 17800 nM | 73 | 
 | COC(=O)c1ccc2c(c1)c(NCCCN)c1c3cc(Br)ccc3nc-1n2C |  |  | 3.5 | 66 | 4.54 nM | 15.9 nM | 1050 nM | 10200 nM | 232 | 
 | COC(=O)c1ccc2nc3n(C)c4ccc(Cl)cc4c(NCCCNC(=O)Nc4ccccc4)c-3c2c1 |  |  | 1.71 | 143 | 13.6 nM | 23.3 nM | 3340 nM | 14900 nM | 246 | 
 | CCN(CC)CCCC(C)Nc1ccnc2cc(Cl)ccc12 (configuration not stated) [CHLOROQUINE] |  |  |  |  |  |  |  | 18400 nM |  | 
 | COC(=O)c1ccc2nc3n(C)c4ccc(Br)cc4c(NCCCN)c-3c2c1 |  |  |  |  | 2.27 nM |  | 819 nM | 11500 nM | 361 | 
 | COC(=O)c1ccc2c(c1)c(NCCCNC(=S)Nc1ccccc1)c1c3ccccc3nc-1n2C |  |  | 8.89 | 36.1 | 1.81 nM | 16.1 nM | 581 nM | 15700 nM | 321 | 
soluble | CN(C)CCCNc1c2c3cc(C(=O)O)ccc3nc-2n(C)c2ccccc12 |  |  |  |  | 2160 nM |  | 66200 nM |  | 30.6 | 
 | COC(=O)c1ccc2nc3n(C)c4ccccc4c(NCCCNC(=O)Nc4ccccc4)c-3c2c1 |  |  | 4.71 | 37.7 | 14.5 nM | 68.4 nM | 2580 nM | 12800 nM | 178 | 
 | COC(=O)c1ccc2nc3n(C)c4ccc(Br)cc4c(NCCCNC(=O)Nc4ccccc4)c-3c2c1 |  |  |  |  | 8.05 nM |  | 6740 nM | 16000 nM | 837 | 
 | COC(=O)c1ccc2nc3n(C)c4ccccc4c(NCCCCN)c-3c2c1 |  |  |  |  | 55.8 nM |  | 436 nM |  | 7.81 | 
 | COC(=O)c1ccc2c(c1)c(NCCCNC(=O)Nc1ccccc1)c1c3ccccc3nc-1n2C |  |  | 13.5 | 13.4 | 4.16 nM | 56.1 nM | 754 nM | 23000 nM | 181 | 
 | COC(=O)c1ccc2nc3n(C)c4ccc(C(=O)OC)cc4c(NCCCNC(=S)Nc4ccccc4)c-3c2c1 |  |  | 3.5 | 12.4 | 14.4 nM | 50.4 nM | 627 nM | 7500 nM | 43.5 | 
 | Cn1c2nc3ccccc3c-2cc2ccccc21 [NEOCRYPTOLEPINE] |  |  | 1.07 | 1.88 |  |  |  |  | 2 | 
 | COC(=O)c1ccc2nc3n(C)c4ccc(Cl)cc4c(NCCCN)c-3c2c1 |  |  | 2.67 | 21.1 | 7.57 nM | 20.2 nM | 427 nM | 25400 nM | 56.4 | 
 | COC(=O)c1ccc2nc3n(C)c4ccccc4c(NCCCN(C)C)c-3c2c1 |  |  |  |  | 33.3 nM |  | 268 nM | 62500 nM | 8.05 | 
 | Cn1c2nc3ccccc3c-2c(NCCCN)c2ccccc21 |  |  |  |  |  |  |  |  | 3.5 | 
soluble | CN(C)CCNc1c2c3cc(C(=O)O)ccc3nc-2n(C)c2ccccc12 |  |  |  |  | 2550 nM |  | 20000 nM |  | 7.84 | 
 | COC(=O)c1ccc2nc3n(C)c4ccccc4c(NCCCN)c-3c2c1 | 72.5% | 33.4% | 1.22 | 7.19 | 24.8 nM | 30.3 nM | 218 nM | 48900 nM | 8.79 | 
soluble | Cn1c2nc3ccc(C(=O)O)cc3c-2c(NCCCN)c2ccccc21 |  |  |  |  | 1690 nM |  | 113000 nM |  | 66.8 | 
 | COC(=O)c1ccc2nc3n(C)c4ccc(C(=O)OC)cc4c(NCCCNC(=O)Nc4ccccc4)c-3c2c1 |  |  | 2.44 | 650 | 16.7 nM | 40.8 nM | 26500 nM | 4600 nM | 1590 | 
 | COC(=O)c1ccc2nc3n(C)c4ccccc4c(N4CCOCC4)c-3c2c1 |  |  |  |  | 1770 nM |  | 3810 nM | 55500 nM | 2.15 | 
 | COC(=O)c1ccc2c(c1)c(NCCCNC(=O)Nc1ccccc1)c1c3cc(Br)ccc3nc-1n2C |  |  | 2.75 | 56.9 | 7.15 nM | 19.7 nM | 1120 nM | 10100 nM | 157 | 
 | COC(=O)c1ccc2nc3n(C)c4ccccc4c(NCCCO)c-3c2c1 |  |  |  |  | 278 nM |  | 639 nM | 123000 nM |  | 
 | Cn1c2nc3ccccc3c-2cc2cc(Br)ccc21 |  |  |  |  |  |  |  |  |  | > 32000 nM
 | Cn1c2nc3ccc(Br)cc3c-2c(NCCCN)c2cc(Cl)ccc21 |  |  | 8.89 | 20.9 | 2.16 nM | 19.2 nM | 401 nM | 30100 nM | 186 | 
 | COC(=O)c1ccc2nc3n(C)c4ccccc4c(NCCN(C)C)c-3c2c1 |  |  |  |  | 42.5 nM |  | 315 nM | 51500 nM | 7.41 | 
 | COC(=O)c1ccc2nc3n(C)c4ccccc4c(NCCCNC(=S)Nc4ccccc4)c-3c2c1 |  |  | 10.7 | 43.8 | 6.03 nM | 64.4 nM | 2820 nM | 10800 nM | 467 | 
 | COC(=O)c1ccc2nc3n(C)c4ccc(C(=O)OC)cc4c(NCCCN)c-3c2c1 |  |  | 1.25 | 117 | 9.52 nM | 11.9 nM | 1390 nM | 13000 nM | 146 | 
